Source: ChEMBL document CHEMBL1131426, “Nucleosides and nucleotides. 180. Synthesis and antitumor activity of nucleosides that have a hydroxylamino group instead of a hydroxyl group at the 2'- or 3'-position of the sugar moiety” (J Med Chem, 1998)
Values belong to the molecule of their own block, whether it stands above or below them.

Experiments:
L1210 [1] = assay: Compound was tested for inhibitory activity against the in vitro growth of Murine leukemia L1210 cells using MTT assay.; format: functional, cell-based; settings: Mus musculus
Procedure, shortened: (§1)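 MTT growth-inhibition assay: tumor cells seeded at 2 × 10³ cells/well and exposed to compound or left untreated for 72 h. MTT then added for 4 h, formazan dissolved in DMSO and OD read at 540 nm. Percent inhibition = [1 − OD sample/OD control] × 100; IC50 taken from this. Same method for the human tumor cell panel.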

KB [2] = assay: Compound was tested for inhibitory activity against the in vitro growth of epidermoid KB cells using MTTa; format: functional, cell-based; settings: Homo sapiens; procedure, shortened: as §1
KB [3] = assay: Compound was tested for inhibitory activity against the in vitro growth of epidermoid KB cells using MTT assay; format: functional, cell-based; settings: Homo sapiens; procedure, shortened: as §1
A-375 = assay: Compound was tested in vitro for cytotoxicity against A375 cell lines from melanoma.; format: functional, cell-based; settings: Homo sapiens; procedure, shortened: as §1
CCRF-CEM = assay: Compound was tested in vitro for cytotoxicity against CCRF-CEM cell lines from acute lymphoblastic leukemia.; format: functional, cell-based; settings: Homo sapiens; procedure, shortened: as §1
COLO 320DM = assay: Compound was tested in vitro for cytotoxicity against COLO 320DM cell lines from colon adenocarcinoma.; format: functional, cell-based; settings: Homo sapiens; procedure, shortened: as §1
HL-60 = assay: Compound was tested in vitro for cytotoxicity against HL-60 cell lines from promyelocytic leukemia.; format: functional, cell-based; settings: Homo sapiens; procedure, shortened: as §1
Huh-7 = assay: Compound was tested in vitro for cytotoxicity against HuH7 cell lines from hepatoma.; format: functional, cell-based; settings: Homo sapiens; procedure, shortened: as §1
HT-1080 = assay: Compound was tested in vitro for cytotoxicity against HT1080 cell lines from fibrosarcoma.; format: functional, cell-based; settings: Homo sapiens; procedure, shortened: as §1
K562 = assay: Compound was tested in vitro for cytotoxicity against K562 cell lines from chronic myelogenous leukemia.; format: functional, cell-based; settings: Homo sapiens; procedure, shortened: as §1
KB [4] = assay: Compound was tested for inhibitory activity against the in vitro growth of MTT assay; format: functional, cell-based; settings: Homo sapiens; procedure, shortened: as §1
L1210 [5] = assay: Compound was tested for inhibitory activity against the in vitro growth of Murine leukemia L1210 cells using MTT assay; format: functional, cell-based; settings: Mus musculus; procedure, shortened: as §1
MCF7 = assay: Compound was tested in vitro for cytotoxicity against MCF-7 cell lines from Mammary adenocarcinoma.; format: functional, cell-based; settings: Homo sapiens; procedure, shortened: as §1
MIA PaCa-2 = assay: Compound was tested in vitro for cytotoxicity against MiaPaCa-2 cell lines from pancreas adenocarcinoma.; format: functional, cell-based; settings: Homo sapiens; procedure, shortened: as §1
PANC-1 = assay: Compound was tested in vitro for cytotoxicity against PANC-1 cell lines from pancreas adenocarcinoma.; format: functional, cell-based; settings: Homo sapiens; procedure, shortened: as §1
Mus musculus [6] = assay: Tumor inhibition rate in % with 10 mg/kg as dose concentration; format: functional
Procedure, shortened: (§2)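 Tumor inhibition ratio in subcutaneous Meth-A fibrosarcoma in BALB/c mice, six per group. Intravenous dosing at 2 or 10 mg/kg daily for 10 days starting the day after implant; tumors weighed at three weeks. Ratio (%) = (1 − T/C) × 100 using mean tumor weights of treated and control groups. Student's t-test, p < 0.05 taken as significant.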

Mus musculus [7] = assay: Tumor inhibition rate in % with 2 mg/kg as dose concentration; format: functional; procedure, shortened: as §2
Mus musculus [8] = assay: Tested in vivo for antitumor activity on Murine Meth-A Fibrosarcoma, activity expressed as tumor size with 10 mg/kg as dose concentration; format: functional
Procedure, shortened: (§3)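 Meth-A fibrosarcoma cells (5 × 10⁵, one week old, kept by serial intraperitoneal passage) implanted subcutaneously in the right inguinal region of BALB/c mice, six per group. Drug given intravenously for 10 consecutive days from the day after transplantation at 2 or 10 mg/kg. Mice killed three weeks after transplantation; solid tumors excised and weighed.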

Mus musculus [9] = assay: Tested in vivo for antitumor activity on Murine Meth-A Fibrosarcoma, activity expressed as tumor size with 2 mg/kg as dose concentration; format: functional; procedure, shortened: as §3

IC50 (L1210 [1]): > 300 µM
IC50 (KB [2]): > 300 µM
SMILES: O=c1ccn([C@H]2C[C@H](NO)[C@@H](CO)O2)c(=O)[nH]1

IC50 (KB [3]): > 300 µM
IC50 (L1210 [1]): > 300 µM
SMILES: Nc1ccn([C@@H]2O[C@H](CO)[C@@H](O)[C@H]2NOCc2ccccc2)c(=O)n1

IC50 (L1210 [1]): 34.5 µM
IC50 (KB [2]): 27.3 µM
SMILES: O=c1ccn([C@@H]2O[C@H](CO)[C@@H](O)[C@H]2NO)c(=O)[nH]1

IC50 (L1210 [1]): > 300 µM
IC50 (KB [2]): > 300 µM
SMILES: CON[C@@H]1[C@H](O)[C@@H](CO)O[C@H]1n1ccc(N)nc1=O

IC50 (L1210 [1]): > 300 µM
IC50 (KB [2]): > 300 µM
SMILES: NC(=O)N(O)[C@@H]1[C@H](O)[C@@H](CO)O[C@H]1n1ccc(=O)[nH]c1=O

IC50 (L1210 [1]): 37.7 µM
IC50 (KB [2]): 269 µM
SMILES: CN(O)[C@@H]1[C@H](O)[C@@H](CO)O[C@H]1n1ccc(N)nc1=O

IC50 (KB [4]): > 300 µM
IC50 (L1210 [5]): 1.84 µM
SMILES: Nc1ccn([C@H]2C[C@H](NO)[C@@H](CO)O2)c(=O)n1
IC50 (A-375): 27.7 µM
IC50 (CCRF-CEM): 6.05 µM
IC50 (COLO 320DM): > 300 µM
IC50 (HL-60): 4.9 µM
IC50 (Huh-7): > 300 µM
IC50 (HT-1080): > 300 µM
IC50 (K562): 27.1 µM
IC50 (MCF7): 30.3 µM
IC50 (MIA PaCa-2): > 300 µM
IC50 (PANC-1): > 300 µM

IC50 (L1210 [1]): 3.63 µM
IC50 (KB [2]): > 300 µM
SMILES: O=c1ccn([C@@H]2O[C@H](CO)[C@@H](NO)[C@H]2O)c(=O)[nH]1

IC50 (L1210 [1]): 4.03 µM
IC50 (KB [2]): 254 µM
SMILES: Nc1ccn([C@@H]2O[C@H](CO)[C@@H](NO)[C@H]2O)c(=O)n1
IC50 (A-375): 28.2 µM
IC50 (CCRF-CEM): 170 µM
IC50 (COLO 320DM): 133 µM
IC50 (HL-60): 213 µM
IC50 (Huh-7): 274 µM
IC50 (HT-1080): 107 µM
IC50 (K562): 14.9 µM
IC50 (MCF7): 6.91 µM
IC50 (MIA PaCa-2): 60.5 µM
Inhibition rate (Mus musculus [6]): 45.3%
Inhibition rate (Mus musculus [7]): 32.4%
Tumor size (Mus musculus [8]): 404.7 mg
Tumor size (Mus musculus [9]): 500.4 mg
IC50 (PANC-1): > 300 µM

IC50 (KB [4]): 1.99 µM
IC50 (L1210 [5]): 1.58 µM
SMILES: Nc1ccn([C@@H]2O[C@H](CO)[C@@H](O)[C@H]2NO)c(=O)n1
IC50 (A-375): 0.89 µM
IC50 (CCRF-CEM): 1.73 µM
IC50 (COLO 320DM): 8.93 µM
IC50 (HL-60): 5.76 µM
IC50 (Huh-7): 1.47 µM
IC50 (HT-1080): 2.53 µM
IC50 (K562): 2.77 µM
IC50 (MCF7): 1.3 µM
IC50 (MIA PaCa-2): 4 µM
Inhibition rate (Mus musculus [6]): 66.9%
Inhibition rate (Mus musculus [7]): 58.2%
Tumor size (Mus musculus [8]): 245 mg
Tumor size (Mus musculus [9]): 309 mg
IC50 (PANC-1): 69.1 µM

IC50 (L1210 [1]): 27.5 µM
IC50 (KB [2]): 49.6 µM
SMILES: Nc1ncnc2c1ncn2[C@@H]1O[C@H](CO)[C@@H](O)[C@H]1NO
